# Assay outcomes: PubChem, several laboratories
# Hits are enriched below; roughly 4% of the tested compounds scored in any of these assays.
# WT yeast gro inh – growth inhibition of WT strain, primary screen, mitochondrial fusion inhibitor project, WT and mutant strains, chemical genetic; mitochondrial fusion phenotypic screen; inhibition, % at 10 µM; 190,000 compounds, 2.1% hits; in the data active means inhibition above about 58%; tested in S. cerevisiae
# MT stabilize HCS – microtubule stabilizers in HeLa cells, primary screen, imaging, high-content imaging | 200,000 compounds, 0.83% hits | AID 2205, 2009 | % tubulin-high responders, % at 10 µM | HeLa tubulin immunostaining HCS, 24 h; share of cells brighter than vehicle mean+2SD;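 active means plate Z-score above 3 for both tubulin-high and condensed-nucleus cell shares, with cell loss under 80%, at 10 µM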;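 further: anti alpha tubulin signal scored within the nucleus-defined area of each cell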
# Pf gamet viab – late stage P. falciparum gametocyte viability inhibitors, primary screen, ATP luminescence, HTS | P. falciparum stage V gametocytes, 24 h | inhibition, % at 10.9 µM | 150,000 compounds, 0.065% hits;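 active means inhibition above the mean plus 3 SD of compounds within the control limits, set per campaign, cut at about 38% in these data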;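 further: 0% = DMSO wells and 100% = medium only without gametocytes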
# bCat nuc transl – modulators of beta-catenin nuclear translocation, primary screen, imaging, HeLa cells, immunofluorescence, high-content. nuclear translocation activity, % at 5 µM. 190,000 compounds, 0.3% hits. AID 1665, 2009;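 active means nuclear translocation activity above 50% at 5 µM, with a well cell count of 50 or more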;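 further: per-cell ratio of nuclear to cytoplasmic median beta-catenin stain intensity; plate controls were DMSO negative control for no effect and GSK-3 inhibitor IX positive control for full effect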
#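 System: Human HeLa cells, endogenous beta-catenin | Compound dosing: 5 µM primary, 0.02–20 µM confirmation | Timing: 24 h compound exposure at 37°C, 5% CO2 | Measured by: Fluorescence imaging of beta-catenin antibody stain plus DAPI | Read-out basis: % activation of per-cell nuclear versus cytoplasmic median beta-catenin signal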
# Cl transport mod – KCC2 cotransporter modulators, thallium flux, primary screen, cell-based, HEK293 KCC2, FluoZin-2 fluorescence, MLSMR. Solute carrier family 12 member 5 (Homo sapiens), Q9H2X9. B-score of Tl+ flux slope (higher = more flux/activation; lower = inhibition) at 10 µM. KCC2 cells, thallium flux FluoZin-2 fluorescence. 190,000 compounds, 2.2% hits;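 active means thallium flux slope and its plate-corrected score both differing from the plate sample mean at a set confidence after two filtering rounds, in either direction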;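 further: slope of fluorescence scaled to starting intensity during 10 to 20 s after thallium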
# Numbers without * were called inactive; x = no result given.
SMILES,WT yeast gro inh,MT stabilize HCS,Pf gamet viab,bCat nuc transl,Cl transport mod
CCN(CC)c1cnn(C/C(=N\OC)c2ccc(Cl)cc2)c(=O)c1Br,8,2,26,x,-3.7*
O=S(=O)(NCCC(c1ccc(F)cc1)c1ccco1)c1ccccc1 (stereo unspecified),60*,5,8,0,-1.1
O=C(Nc1ccccc1N(C(=O)c1ccco1)S(=O)(=O)c1cccs1)c1ccco1,15,11*,-3,x,-0.29
CCC(=O)Nc1ccccc1C(=O)C(=O)Nc1ccccc1,-2,2,x,2,1.6
CCOC(=O)N1CCN(C(=O)c2ccccc2-c2ccccc2)CC1,-6,32*,-18,50,1.5
CCc1[nH]c(=O)c(C#N)c2c1CCCC2,2,2,x,0,0.082
Cc1c(C#N)c(NC(=O)CCl)n(Cc2cccs2)c1C,-20,40*,13,4,0.32
Cc1oc(-c2ccccc2)[n+]([O-])c1C,69*,2,x,0,-0.49
CCCCCCCC[n+]1cccc2c3ccccc3ccc21,80*,2,-8,x,-0.93
CC(=O)Nc1ccc(NC(=O)c2nc(-c3ccccc3)oc2C)cc1,26,1,-10,3,0.028
CN1CCN(NC(=O)c2ccc(COc3ccccc3Br)o2)CC1,-5,3,5,0,-0.34
Cc1ccc(C(=O)Nc2ccc(C)c(S(=O)(=O)Nc3ccccc3Cl)c2)s1,70*,3,-2,-1,0.52
O=S(=O)(Nc1nc2ccccc2nc1NCC1CCCO1)c1cc(Cl)ccc1Cl (stereo unspecified),x,x,-23,0,-0.098
O=C(c1cc2ccccc2o1)N1CCN(c2ccccc2Cl)CC1,75*,2,x,x,-2.1
Cc1nc2sccn2c(=O)c1CCN1CCC(=C(c2ccc(F)cc2)c2ccc(F)cc2)CC1,79*,1,x,3,-0.71
Cc1ccc(S(=O)(=O)N/N=C/c2cccc([N+](=O)[O-])c2)cc1,0,5,x,0,-0.058
COc1ccc(-c2noc(CCC(=O)Nc3cccc(C)c3)n2)cc1,10,4,23,2,x
Cc1ccc(/C=C/C(=O)N2CCc3ccccc32)o1,-4,10*,-18,x,-2.7
COC(=O)c1ccc2c(c1)C(C)(C)C(/C=C/c1ccccc1O)=[N+]2C,7,53*,x,1,-1.3
O=C(Nc1ccccc1)c1nn(-c2ccccc2)c(=O)cc1C(F)(F)F,-3,16*,4,1,0.17
Cc1nnc(SCC(=O)N(Cc2ccccc2)C(C)(C)C)[nH]c1=O,6,1,-7,2,-0.67
CC(C)(C)c1ccc(OCCCn2ccnc2)cc1,x,x,8,x,x
S=C(NCCSCc1ccc(Cl)cc1)Nc1ccccc1,79*,4,x,-3,0.4
O=C1CC(c2ccccc2F)c2cc3c(cc2N1)CCC3 (stereo unspecified),10,44*,x,131*,-0.13
Cc1cccc(C)c1OCC(=O)N(Cc1ccc(N(C)C)cc1)C1CCS(=O)(=O)C1 (stereo unspecified),x,x,-2,-1,0.64
SMILES,WT yeast gro inh,MT stabilize HCS,Pf gamet viab,bCat nuc transl,Cl transport mod
O=C(NNC(=O)c1ccccc1Cl)c1ccccc1Cl,x,x,-6,5,0.16
CCCCC(=NCCc1c(C)[nH]c2ccccc12)C1=C(O)CC(c2ccccc2)CC1=O (stereo unspecified),16,9,-16,50*,0.39
C/C(=N\N=C(/N)SC1CC(=O)N(c2ccccc2)C1=O)c1cccs1 (stereo unspecified),22,2,x,-3,-0.13
O=C(Nc1ccc2c(c1)OCO2)c1ccc(NC2CC2)c([N+](=O)[O-])c1,13,28*,7,8,0.36
O=C(COC(=O)c1ccc(NS(=O)(=O)c2cccs2)cc1)NCc1ccco1,x,x,x,111*,-0.65
Cc1cccc(-c2nnc3sc(-c4ccccc4C)nn23)c1,69*,3,x,-3,-2
COc1ccc(-c2nn(-c3ccccc3)cc2/C=N/n2cnnc2)cc1OC,5,2,x,x,-0.0056
O=C(CN1CCN(Cc2cccc(F)c2)CC1)NCc1ccccc1,x,x,8,x,x
S=C(Nc1ccc(Cl)cc1)NC1CCCCC1,x,x,-7,-1,0.96
